Laboratory results from PMC6589987 (Therapeutic Advances in Chronic Disease, 2019).
Entries after “also recorded” stand apart in the source; their conditions may differ. Read-outs that look alike come from different tables or passages of the source.

Columns and labels:
[1] = after subcutaneous injection; cited from earlier work
[2] = Plasma levodopa pharmacokinetics after inhaled; format: in vivo, human; conditions: for AUC: inhaled or intranasal
In short: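 Eight Parkinson's patients, not in the off state, got single morning doses at least 7.5 h after their last home dose, fasting 60 min before to 60 min after. Oral doses were 100/25–250/62.5 mg with decarboxylase inhibitor, normalised to 100 mg. Plasma had glutathione added and was stored at −80°C, then assayed by LC-MS/MS (LOQ 1.0 nmol/l). Half-life came from Cmax and the last concentration.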

[3] = Airway tolerability: spirometry; format: in vivo, human
In short: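 Eight patients with Parkinson's disease (not off) inhaled dry-powder levodopa by mouth: 30 mg, then 60 mg (2 × 30 mg). At a third visit they took their regular oral levodopa/decarboxylase inhibitor. Visits were ≥7 days apart, in the morning, ≥7.5 h after the last home dose, with no food for 60 min either side. Spirometry (pneumotachograph, ATS/ERS) was done before and ±35 and 100 min after dosing. FEV1 drop >10% from baseline was deemed relevant. Cough and dyspnoea were queried each session (Borg scale).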

[4] = Delivered dose and fine particle dose from the Cyclops inhaler; format: physicochemical; conditions: at 4 kPa; laser diffraction
In short: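 Residue left in the inhaler after each patient inhalation was measured by UV spectrophotometry. Delivered dose was calculated as blister dose minus inhaler residue. Fine particle dose (<5 µm) was measured by laser diffraction at 4 kPa.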

[5] = cited from earlier work
[6] = progressed, fluctuating patients; cited from earlier work

SMILES | lag time to onset of effect [1] [min] | AUC ([2]; human, plasma, 30 mg) [ng·h/mL] | AUC ([2]; human, plasma, 60 mg) [ng·h/mL] | half-life ([2]; human, plasma, po, mean elimination half-life time, oral administration of levodopa plus decarboxylase inhibitor) [h] | elimination half-life ([2]; inhaled levodopa, both doses, range and mean) [h] | time by which inhaled levodopa is absorbed faster in the blood plasma than oral ([2]; inhaled vs oral) | relative bioavailability of inhaled levodopa in comparison with oral levodopa ([2]; inhaled without carboxylase inhibitor vs oral with carboxylase inhibitor) [%] | mean elimination half-life time ([2]; oral administration of levodopa plus decarboxylase inhibitor) [h] | change in lung-function parameters (FEV1, FVC, MEF50) ([3]; after inhalation of 30 mg or 60 mg levodopa, spirometry ±35 and 100 min after administration) | tolerability ([3]; after inhalation, 30 and 60 mg) | change in lung-function parameters (FEV1, FVC, MEF50) ([3]; after oral administration of levodopa) | patients experiencing cough or dyspnoea ([3]; during or after inhalation) | fine particle dose (<5 µm) [4] | plasma levodopa concentration ([5]; 10 min after 100 mg oral levodopa in the fasted state) | absolute bioavailability ([5]; oral immediate-release levodopa combined with a decarboxylase inhibitor) | absolute bioavailability ([5]; oral immediate-release levodopa) | increase in levodopa effect compartment concentration giving maximum effect on finger tapping [6] [ng/mL]
CN1CCc2cccc3c2[C@H]1Cc1ccc(O)c(O)c1-3 [apomorphine] | > 20 |  |  |  |  |  |  |  |  |  |  |  |  |  |  |  | 
N[C@@H](Cc1ccc(O)c(O)c1)C(=O)O [levodopa, Levodopa] |  | 9.69 | 9.58 | 1.13 ± 0.343 | 0.967 | up to 85 min | 53 | 1.13 | No significant change; also recorded: none of the patients | well tolerated | No significant change | none of the patients | 45 % of the delivered dose | around 150 ng/ml | approximately 85% | 40–60% | 200 to 400
